Assay results as given in ChEMBL document CHEMBL2440018 (J Med Chem, 2013).
Activity calls are given as the source filed them. The calls are words filed in the database; no cut-off is given here.

Assays:
[1] = Ratio of AUC in brain to plasma in C57Bl/6J mouse assessed as 4-(4-(thiiran-2-ylmethylsulfonyl)phenoxy)phenol at 25 mg/kg, sc; format: ADME, organism-based; design: dose 25 mg/kg, route subcutaneous
Plasma [2] = assay: Elimination half life in C57Bl/6J mouse plasma assessed as 4-(4-(thiiran-2-ylmethylsulfonyl)phenoxy)phenol at 25 mg/kg, sc; format: ADME, organism-based; design: dose 25 mg/kg, route subcutaneous; conditions: in vivo
How it was run: (§1)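 Mice were dosed sc once at 25 mg/kg; plasma and perfused brain (n = 3 per time point) were quantified by UPLC/ESI-MRM. AUC0-last came from the mean concentration-time curve by the trapezoidal rule, and AUC0-∞ = AUC0-last + Clast/k. α and β half-lives came from linear regression on the linear portion of the concentration-time data, with t1/2 = ln2/k.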

Brain [3] = assay: Elimination half life in C57Bl/6J mouse brain assessed as 4-(4-(thiiran-2-ylmethylsulfonyl)phenoxy)phenol at 25 mg/kg, sc; format: ADME, organism-based; design: dose 25 mg/kg, route subcutaneous; conditions: in vivo; how it was run: as §1
Plasma [4] = assay: Primary phase half life in C57Bl/6J mouse plasma assessed as 4-(4-(thiiran-2-ylmethylsulfonyl)phenoxy)phenol at 25 mg/kg, sc; format: ADME, organism-based; design: dose 25 mg/kg, route subcutaneous; conditions: in vivo; how it was run: as §1
Plasma [5] = assay: AUC (0 to infinity) in C57Bl/6J mouse plasma assessed as 4-(4-(thiiran-2-ylmethylsulfonyl)phenoxy)phenol at 25 mg/kg, sc; format: ADME, organism-based; design: time infinity, dose 25 mg/kg, route subcutaneous; conditions: in vivo; how it was run: as §1
Brain [6] = assay: AUC (0 to infinity) in C57Bl/6J mouse brain assessed as 4-(4-(thiiran-2-ylmethylsulfonyl)phenoxy)phenol at 25 mg/kg, sc; format: ADME, organism-based; design: time infinity, dose 25 mg/kg, route subcutaneous; conditions: in vivo; how it was run: as §1
Plasma [7] = assay: AUC (0 to last) in C57Bl/6J mouse plasma assessed as 4-(4-(thiiran-2-ylmethylsulfonyl)phenoxy)phenol at 25 mg/kg, sc; format: ADME, organism-based; design: time 0 - last, dose 25 mg/kg, route subcutaneous; conditions: in vivo; how it was run: as §1
Brain [8] = assay: AUC (0 to last) in C57Bl/6J mouse brain assessed as 4-(4-(thiiran-2-ylmethylsulfonyl)phenoxy)phenol at 25 mg/kg, sc; format: ADME, organism-based; design: dose 25 mg/kg, route subcutaneous; conditions: in vivo; how it was run: as §1
Brain [9] = assay: Drug uptake in C57Bl/6J mouse brain assessed as 4-(4-(thiiran-2-ylmethylsulfonyl)phenoxy)phenol measured per mg of tissue at 25 mg/kg, sc measured at 4 hrs by reversed phase UPLC/ESI-MRM analysis; format: ADME, organism-based; design: dose 25 mg/kg, route subcutaneous; conditions: in vivo
How it was run: (§2)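 Female C57Bl/6J mice (6–8 weeks, 16–19 g) received a single 100 µL sc dose equivalent to 25 mg/kg, in 10% DMSO/25% Tween 80/65% water or 80% propylene glycol/20% DMSO. Terminal heparinised vena cava blood gave plasma, and saline-perfused whole brain was taken; n = 3 per time point. Acetonitrile extracts with internal standard were run by UPLC/ESI-MRM against matrix calibration curves, linear 0.05–5 µM.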

Brain [10] = assay: Drug uptake in C57Bl/6J mouse brain assessed as 4-(4-(thiiran-2-ylmethylsulfonyl)phenoxy)phenol measured per mg of tissue at 25 mg/kg, sc measured at 20 mins by reversed phase UPLC/ESI-MRM analysis; format: ADME, organism-based; design: dose 25 mg/kg, route subcutaneous; conditions: in vivo; how it was run: as §2
Plasma [11] = assay: Plasma concentration in C57Bl/6J mouse assessed as 4-(4-(thiiran-2-ylmethylsulfonyl)phenoxy)phenol at 25 mg/kg, sc measured at 4 hrs by reversed phase UPLC/ESI-MRM analysis; format: ADME, organism-based; design: dose 25 mg/kg, route subcutaneous; conditions: in vivo; how it was run: as §2
Plasma [12] = assay: Plasma concentration in C57Bl/6J mouse assessed as 4-(4-(thiiran-2-ylmethylsulfonyl)phenoxy)phenol at 25 mg/kg, sc measured at 10 mins by reversed phase UPLC/ESI-MRM analysis; format: ADME, organism-based; design: dose 25 mg/kg, route subcutaneous; conditions: in vivo; how it was run: as §2
Plasma [13] = assay: Metabolic stability in C57Bl/6J mouse plasma assessed as formation of 4-(4-(thiiran-2-ylmethylsulfonyl)phenoxy)phenol at 25 mg/kg, sc measured at 10 to 240 mins; format: ADME, organism-based; design: dose 25 mg/kg, route subcutaneous; conditions: in vivo; how it was run: as §2
Brain [14] = assay: Metabolic stability in C57Bl/6J mouse brain assessed as formation of 4-(4-(thiiran-2-ylmethylsulfonyl)phenoxy)phenol at 25 mg/kg, sc measured at 10 to 240 mins; format: ADME, organism-based; design: dose 25 mg/kg, route subcutaneous; conditions: in vivo; how it was run: as §2
Liver [15] = assay: Metabolic stability in rat liver S9 fraction assessed as formation of Ethyl-carbamic acid 4-[4-(1-oxo-1lambda4-thiiran-2-ylmethanesulfonyl)-phenoxy]-phenyl ester at 50 uM after 30 mins by reversed-phase LC/MS analysis; format: ADME, subcellular; conditions: s9, 0.5 h
How it was run: (§3)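 50 µM compound was incubated with rat liver S9 (1.0 mg) and 0.5 mM NADPH in 50 mM potassium phosphate, pH 7.4, at 37 °C for 30 min. The reaction was stopped with one volume of acetonitrile and centrifuged. Metabolites in the supernatant were identified by reversed-phase LC/ESI-QTOF mass spectrometry.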

Liver [16] = assay: Metabolic stability in rat liver S9 fraction assessed as formation of 4-(4-(ethylcarbamoyloxy)phenoxy)benzenesulfinic acid at 50 uM after 30 mins by reversed-phase LC/MS analysis; format: ADME, subcellular; conditions: s9, 0.5 h; how it was run: as §3
Liver [17] = assay: Metabolic stability in rat liver S9 fraction assessed as formation of 4-(4-(thiiran-2-ylmethylsulfonyl)phenoxy)phenol at 50 uM after 30 mins by reversed-phase LC/MS analysis; format: ADME, subcellular; conditions: s9, 0.5 h; how it was run: as §3
Liver [18] = assay: Half life in rat liver S9 fraction at 10 uM by reversed-phase UPLC/ESI-MRM analysis; format: ADME, subcellular; conditions: s9, 10 µM
How it was run: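 Male rat liver S9 (1.0 mg) with 0.5 mM NADPH and 10 µM compound (both final) in 50 mM potassium phosphate, pH 7.4, at 37 °C, sampled over time. Aliquots were stopped with acetonitrile containing internal standard, and the supernatant was run by UPLC/ESI-MRM. Half-lives used first-order kinetics on peak-area ratios to internal standard.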

[19] = molecular target: MMP-2/MMP-14 (Homo sapiens) (UniProt P50281+P08253); assay: Selectivity ratio of Ki for human recombinant MMP-14 catalytic domain to Ki for human recombinant MMP-2
Homo sapiens = species on record: Homo sapiens; assay: Selectivity ratio of Ki for human recombinant MMP-8 catalytic domain to Ki for human recombinant MMP-2
[20] = molecular target: MMP-2/MMP-9 (Homo sapiens) (UniProt P08253+P14780); assay: Selectivity ratio of Ki for human recombinant MMP-9 catalytic domain to Ki for human recombinant MMP-2
Neutrophil collagenase = Neutrophil collagenase (Homo sapiens, UniProt P22894); assay: Inhibition of human recombinant MMP-8 catalytic domain using […] as substrate by fluorescence spectrophotometric analysis
[21] = molecular target: T1, Matrilysin (Homo sapiens) (UniProt P09237); assay: Inhibition of human recombinant MMP-7 at 50 uM by fluorescence spectrophotometric analysis relative to control
T1 sequence (whole entry): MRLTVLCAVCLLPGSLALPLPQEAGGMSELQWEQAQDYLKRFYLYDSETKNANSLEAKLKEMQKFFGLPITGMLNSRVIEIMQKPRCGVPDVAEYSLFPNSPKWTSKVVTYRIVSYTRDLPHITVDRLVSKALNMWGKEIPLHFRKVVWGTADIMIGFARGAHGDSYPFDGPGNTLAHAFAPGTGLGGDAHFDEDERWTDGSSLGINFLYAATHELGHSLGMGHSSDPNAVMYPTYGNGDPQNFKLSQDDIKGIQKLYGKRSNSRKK

[22] = molecular target: Stromelysin-1 (Homo sapiens) (UniProt P08254); assay: Inhibition of human recombinant MMP-3 catalytic domain at 50 uM by fluorescence spectrophotometric analysis relative to control
[23] = molecular target: T2, Interstitial collagenase (Homo sapiens) (UniProt P03956); assay: Inhibition of human recombinant MMP-1 catalytic domain at 50 uM by fluorescence spectrophotometric analysis relative to control
T2 sequence (whole entry): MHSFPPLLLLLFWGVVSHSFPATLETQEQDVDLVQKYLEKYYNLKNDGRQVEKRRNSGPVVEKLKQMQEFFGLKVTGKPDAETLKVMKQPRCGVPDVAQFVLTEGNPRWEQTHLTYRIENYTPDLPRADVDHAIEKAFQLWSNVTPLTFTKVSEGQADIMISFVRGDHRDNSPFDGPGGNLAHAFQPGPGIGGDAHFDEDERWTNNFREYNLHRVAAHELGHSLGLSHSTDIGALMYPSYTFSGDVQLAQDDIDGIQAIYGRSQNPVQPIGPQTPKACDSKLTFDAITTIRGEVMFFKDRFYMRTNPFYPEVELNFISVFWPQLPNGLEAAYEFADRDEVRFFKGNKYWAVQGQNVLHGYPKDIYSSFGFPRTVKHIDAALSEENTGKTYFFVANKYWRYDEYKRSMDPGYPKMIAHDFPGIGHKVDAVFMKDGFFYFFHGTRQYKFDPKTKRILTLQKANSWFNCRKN

[24] = molecular target: Matrix metalloproteinase-14 (Homo sapiens, UniProt P50281); assay: Inhibition of human recombinant MMP-14 catalytic domain using MOCAcPLGLA2pr(Dnp)AR-NH2 as substrate by fluorescence spectrophotometric analysis
[25] = molecular target: Matrix metalloproteinase-9 (Homo sapiens, UniProt P14780); assay: Inhibition of human recombinant MMP-9 catalytic domain using MOCAcPLGLA2pr(Dnp)AR-NH2 as substrate by fluorescence spectrophotometric analysis
[26] = molecular target: 72 kDa type IV collagenase (Homo sapiens, UniProt P08253); assay: Inhibition of human recombinant MMP-2 using MOCAcPLGLA2pr(Dnp)AR-NH2 as substrate by fluorescence spectrophotometric analysis
Sequence of 72 kDa type IV collagenase (P08253 whole entry): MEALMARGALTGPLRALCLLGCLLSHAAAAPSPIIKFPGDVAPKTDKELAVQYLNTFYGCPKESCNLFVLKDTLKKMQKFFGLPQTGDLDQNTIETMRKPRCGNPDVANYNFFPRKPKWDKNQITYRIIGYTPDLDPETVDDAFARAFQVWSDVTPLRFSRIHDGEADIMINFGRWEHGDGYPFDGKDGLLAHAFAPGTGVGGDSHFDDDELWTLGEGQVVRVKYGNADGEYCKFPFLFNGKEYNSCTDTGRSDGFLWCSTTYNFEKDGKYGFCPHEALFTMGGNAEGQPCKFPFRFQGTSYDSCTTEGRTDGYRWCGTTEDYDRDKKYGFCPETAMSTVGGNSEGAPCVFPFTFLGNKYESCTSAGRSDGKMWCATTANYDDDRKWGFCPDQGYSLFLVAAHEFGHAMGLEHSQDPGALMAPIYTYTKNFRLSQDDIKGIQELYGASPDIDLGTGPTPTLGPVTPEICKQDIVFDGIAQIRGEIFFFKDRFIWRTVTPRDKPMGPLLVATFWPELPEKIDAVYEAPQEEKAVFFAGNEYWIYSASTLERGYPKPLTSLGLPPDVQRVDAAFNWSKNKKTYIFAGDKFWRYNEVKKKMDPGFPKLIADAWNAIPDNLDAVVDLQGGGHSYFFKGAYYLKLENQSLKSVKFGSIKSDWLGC

Sequence of Neutrophil collagenase (P22894 whole entry, the tested form may be a part): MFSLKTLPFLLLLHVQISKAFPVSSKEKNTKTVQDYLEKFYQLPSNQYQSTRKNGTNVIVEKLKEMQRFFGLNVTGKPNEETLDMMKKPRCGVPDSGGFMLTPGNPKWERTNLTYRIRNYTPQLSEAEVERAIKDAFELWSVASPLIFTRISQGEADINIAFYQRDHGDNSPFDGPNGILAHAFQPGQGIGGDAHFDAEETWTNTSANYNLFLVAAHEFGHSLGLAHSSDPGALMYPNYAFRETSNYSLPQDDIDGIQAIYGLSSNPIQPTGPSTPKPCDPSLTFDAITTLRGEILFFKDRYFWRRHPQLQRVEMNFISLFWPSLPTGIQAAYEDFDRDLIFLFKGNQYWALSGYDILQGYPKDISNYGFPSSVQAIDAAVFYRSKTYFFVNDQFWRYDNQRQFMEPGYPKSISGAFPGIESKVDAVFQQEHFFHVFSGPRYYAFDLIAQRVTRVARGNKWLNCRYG
Sequence of Matrix metalloproteinase-9 (P14780 whole entry, the tested form may be a part): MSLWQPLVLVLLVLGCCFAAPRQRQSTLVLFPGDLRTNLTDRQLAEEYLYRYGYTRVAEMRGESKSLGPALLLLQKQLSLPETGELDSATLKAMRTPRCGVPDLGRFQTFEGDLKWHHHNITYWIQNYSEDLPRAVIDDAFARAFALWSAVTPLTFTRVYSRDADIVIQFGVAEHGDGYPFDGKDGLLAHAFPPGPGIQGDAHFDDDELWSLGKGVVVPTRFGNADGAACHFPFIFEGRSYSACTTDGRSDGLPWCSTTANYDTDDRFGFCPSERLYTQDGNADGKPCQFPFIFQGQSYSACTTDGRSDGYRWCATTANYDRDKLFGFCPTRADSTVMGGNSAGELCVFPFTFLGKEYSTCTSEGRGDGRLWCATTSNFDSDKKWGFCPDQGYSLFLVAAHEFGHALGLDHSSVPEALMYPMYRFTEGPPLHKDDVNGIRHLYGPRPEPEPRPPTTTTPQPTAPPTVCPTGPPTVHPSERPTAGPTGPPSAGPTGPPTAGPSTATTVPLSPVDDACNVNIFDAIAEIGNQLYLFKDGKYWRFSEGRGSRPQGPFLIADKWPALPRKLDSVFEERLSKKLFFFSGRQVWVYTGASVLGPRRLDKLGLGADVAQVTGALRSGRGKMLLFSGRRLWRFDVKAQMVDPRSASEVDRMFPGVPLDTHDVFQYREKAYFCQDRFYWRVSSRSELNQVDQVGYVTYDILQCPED

## CCNC(=O)Oc1ccc(Oc2ccc(S(=O)(=O)CC3CS3)cc2)cc1 (stereo not drawn)
[1]
  Ratio AUC: 1.64
Plasma [2]
  beta t1/2: 462 min
Brain [3]
  beta t1/2: 533 min
Plasma [4]
  alphat1/2: 41.3 min
Plasma [5]
  AUC: 69.9 µM·min
Brain [6]
  AUC: 129 pmol·min/mg
Plasma [7]
  AUClast: 54 µM·min
Brain [8]
  AUClast: 88.8 pmol·min/mg
Brain [9]
  Drug uptake: 0.255 pmol
Brain [10]
  Drug uptake: 1.35 pmol
Plasma [11]
  concentration: 114 nM
Plasma [12]
  concentration: 1240 nM
Plasma [13]
  Stability: Unstable
Brain [14]
  Stability: Unstable
Liver [15]
  Stability: Unstable
Liver [16]
  Stability: Unstable
Liver [17]
  Stability: Unstable
Liver [18]
  t1/2: 22.8 min
[19]
  Ratio Ki: 20
Homo sapiens
  Ratio Ki: 20
[20]
  Ratio Ki: 20
Neutrophil collagenase
  Ki: 15 µM
[21]
  inhibition: inactive
[22]
  inhibition: 37%
[23]
  inhibition: inactive
[24]
  Ki: 17 µM
[25]
  Ki: 12 µM
[26]
  Ki: 550 nM
